Laboratory results reported in ChEMBL document CHEMBL1121633, “Neuroleptic 4-aryltetrahydropyrrolo[3,4-b]indoles” (1980).

How the values were obtained:
Rattus norvegicus [1] = assay: Antipsychotic activity was assessed by ability to antagonize the stereotypy induced in rats by d-amphetamine (5 mg / kg, ip) after 1 h; assay type: functional
How it was run: (§1)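 Rats were housed singly in covered plastic compartments and briefly acclimated. Groups of five received compound ip at doses spaced 0.5 log unit (e.g., 1, 3.2, 10, 32 mg/kg). d-Amphetamine sulfate 5 mg/kg ip was given 1, 5 or 24 h later. One hour after each challenge, at peak amphetamine effect, each rat's most characteristic behavior was rated on a six-point scale.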

Rattus norvegicus [2] = assay: Antipsychotic activity was assessed by ability to antagonize the stereotypy induced in rats by d-amphetamine (5 mg / kg, ip) after 5 h; Range is 10-32; assay type: functional; how it was run: as §1
Rattus norvegicus [3] = assay: Antipsychotic activity was assessed by ability to antagonize the stereotypy induced in rats by d-amphetamine (5 mg / kg, ip) after 24 h; assay type: functional; how it was run: as §1
Rattus norvegicus [4] = assay: Antipsychotic activity was assessed by ability to antagonize the stereotypy induced in rats by d-amphetamine (5 mg / kg, ip) after 1 h; Range is 3.2-10
Rattus norvegicus [5] = assay: Antipsychotic activity was assessed by ability to antagonize the stereotypy induced in rats by d-amphetamine (5 mg / kg, ip) after 5 h; assay type: functional; how it was run: as §1
Rattus norvegicus [6] = assay: Antipsychotic activity was assessed by ability to antagonize the stereotypy induced in rats by d-amphetamine (5 mg / kg, ip) after 1 h; Range is 3.2-5.6; assay type: functional; how it was run: as §1
Rattus norvegicus [7] = assay: Antipsychotic activity was assessed by ability to antagonize the stereotypy induced in rats by d-amphetamine (5 mg / kg, ip) after 1 h; Range is 0.1-0.32; assay type: functional; how it was run: as §1
Rattus norvegicus [8] = assay: Antipsychotic activity was assessed by ability to antagonize the stereotypy induced in rats by d-amphetamine (5 mg / kg, ip) after 5 h; Range is 0.1-0.32; assay type: functional; how it was run: as §1
Rattus norvegicus [9] = assay: Antipsychotic activity was assessed by ability to antagonize the stereotypy induced in rats by d-amphetamine (5 mg / kg, ip) after 24 h; Range is 1.0-3.2; assay type: functional; how it was run: as §1
Rattus norvegicus [10] = assay: Antipsychotic activity was assessed by ability to antagonize the stereotypy induced in rats by d-amphetamine (5 mg/kg, ip) after 24 h; assay type: functional; how it was run: as §1
Rattus norvegicus [11] = assay: Antipsychotic activity was assessed by ability to antagonize the stereotypy induced in rats by d-amphetamine (5 mg/kg, ip) after 5 h; assay type: functional; how it was run: as §1
Rattus norvegicus [12] = assay: Antipsychotic activity was assessed by ability to antagonize the stereotypy induced in rats by d-amphetamine (5 mg/kg, ip) after 1 h; assay type: functional; how it was run: as §1
Rattus norvegicus [13] = assay: Antipsychotic activity was assessed by ability to antagonize the stereotypy induced in rats by d-amphetamine (5 mg / kg, ip) after 1 h; Range is 1.0-3.2; assay type: functional; how it was run: as §1
Rattus norvegicus [14] = assay: Antipsychotic activity was assessed by ability to antagonize the stereotypy induced in rats by d-amphetamine (5 mg / kg, ip) after 5 h; Range is 1.0-3.2; assay type: functional; how it was run: as §1
Rattus norvegicus [15] = assay: Antipsychotic activity was assessed by ability to antagonize the stereotypy induced in rats by d-amphetamine (5 mg / kg, ip) after 24 h; Range is 3.2-10; assay type: functional; how it was run: as §1
Rattus norvegicus [16] = assay: Antipsychotic activity was assessed by ability to antagonize the stereotypy induced in rats by d-amphetamine (5 mg/kg, ip) after 1 h; Range is 10-32; assay type: functional; how it was run: as §1
Rattus norvegicus [17] = assay: Antipsychotic activity was assessed by ability to antagonize the stereotypy induced in rats by d-amphetamine (5 mg/kg, ip) after 1 h; Range is 3.2-10; assay type: functional; how it was run: as §1
Rattus norvegicus [18] = assay: Antipsychotic activity was assessed by ability to antagonize the stereotypy induced in rats by d-amphetamine (5 mg/kg, ip) after 5 h; Range is 3.2-10; assay type: functional; how it was run: as §1

Compound `Cl.OC(CCCCN1Cc2c(n(-c3ccc(F)cc3)c3ccc(F)cc23)C1)c1ccc(F)cc1` (stereo unspecified) has an ED50 (Rattus norvegicus [1]) of over 32 mg/kg and an ED50 (Rattus norvegicus [2]) of 10 mg/kg.
For `CN(C)CCCN1c2ccccc2Sc2ccc(Cl)cc21` [CHLORPROMAZINE], the ED50 (Rattus norvegicus [3]) was 56 mg/kg, the ED50 (Rattus norvegicus [4]) was 3.2 mg/kg and the ED50 (Rattus norvegicus [5]) was 17.8 mg/kg.
`CN1Cc2c(n(-c3ccc(F)cc3)c3ccc(F)cc23)C1.Cl` gave an ED50 (Rattus norvegicus [6]) of 3.2 mg/kg and an ED50 (Rattus norvegicus [5]) of over 10 mg/kg.
`Cl.OC(CCCN1CCc2c(c3cc(F)ccc3n2-c2ccc(F)cc2)C1)c1ccc(F)cc1` (stereo unspecified) was tested, and the ED50 (Rattus norvegicus [7]) was 0.1 mg/kg, the ED50 (Rattus norvegicus [8]) was 0.1 mg/kg and the ED50 (Rattus norvegicus [9]) was 1 mg/kg.
`Cl.Fc1ccc(-n2c3c(c4cc(F)ccc42)CNC3)cc1` was tested, and the ED50 (Rattus norvegicus [10]) was 32 mg/kg, the ED50 (Rattus norvegicus [11]) was over 32 mg/kg and the ED50 (Rattus norvegicus [12]) was over 32 mg/kg.
`Cl.OC(CCCN1Cc2c(n(-c3ccc(F)cc3)c3ccc(F)cc23)C1)c1ccc(F)cc1` (stereo unspecified) was tested, and the ED50 (Rattus norvegicus [13]) was 1 mg/kg, the ED50 (Rattus norvegicus [14]) was 1 mg/kg and the ED50 (Rattus norvegicus [15]) was 3.2 mg/kg.
Work on `Cl.O=C(CCCCN1Cc2c(n(-c3ccc(F)cc3)c3ccc(F)cc23)C1)c1ccc(F)cc1` yielded an ED50 (Rattus norvegicus [1]) of 32 mg/kg and an ED50 (Rattus norvegicus [5]) of over 32 mg/kg.
For `Cl.Fc1ccc(-n2c3c(c4cc(F)ccc42)CN(CCc2ccccc2)C3)cc1`, the ED50 (Rattus norvegicus [1]) was over 32 mg/kg and the ED50 (Rattus norvegicus [5]) was over 32 mg/kg.
`Cl.OC(CCCN1Cc2c(n(-c3ccc(F)cc3)c3ccc(F)cc23)C1)c1ccccc1` (stereo unspecified) was tested, and the ED50 (Rattus norvegicus [16]) was 10 mg/kg, the ED50 (Rattus norvegicus [10]) was over 32 mg/kg and the ED50 (Rattus norvegicus [11]) was over 10 mg/kg.
Work on `CCOC(=O)N1Cc2c(n(-c3ccc(F)cc3)c3ccc(F)cc23)C1` yielded an ED50 (Rattus norvegicus [11]) of over 32 mg/kg and an ED50 (Rattus norvegicus [12]) of over 32 mg/kg.
Compound `CCOC(=O)N1Cc2[nH]c3ccc(F)cc3c2C1.Cl` has an ED50 (Rattus norvegicus [1]) of over 32 mg/kg and an ED50 (Rattus norvegicus [5]) of over 32 mg/kg.
For `CCCN1Cc2c(n(-c3ccc(F)cc3)c3ccc(F)cc23)C1.I`, the ED50 (Rattus norvegicus [1]) was over 32 mg/kg and the ED50 (Rattus norvegicus [5]) was over 32 mg/kg.
In the case of `Cl.O=C(CCCN1Cc2c(n(-c3ccc(F)cc3)c3ccc(F)cc23)C1)c1ccc(F)cc1`, the ED50 (Rattus norvegicus [10]) is reported as over 10 mg/kg, the ED50 (Rattus norvegicus [17]) is reported as 3.2 mg/kg and the ED50 (Rattus norvegicus [18]) is reported as 3.2 mg/kg.
`Cl.O=C(CCCN1Cc2c(n(-c3ccc(F)cc3)c3ccc(F)cc23)C1)c1ccccc1` gave an ED50 (Rattus norvegicus [1]) of over 32 mg/kg and an ED50 (Rattus norvegicus [5]) of over 32 mg/kg.
In the case of `Cl.Fc1ccc(-n2c3c(c4cc(F)ccc42)CN(Cc2ccccc2)C3)cc1`, the ED50 (Rattus norvegicus [1]) is reported as over 32 mg/kg and the ED50 (Rattus norvegicus [5]) is reported as over 32 mg/kg.
